# Test results from ChEMBL document CHEMBL3994624, “Antimalarial Pyrido[1,2-a]benzimidazoles: Lead Optimization, Parasite Life Cycle Stage Profile, Mechanistic Evaluation, Killing Kinetics, and in Vivo Oral Efficacy in a Mouse Model” (J Med Chem, 2017).
# Legend:
# [1] = Metabolic stability in human liver microsomes assessed as compound remaining at 1 uM in presence of NADPH after 30 mins by LC-MS/MS analysis; format: ADME, microsome; details: read-out: Stability
# Summary of the method: (§1)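 Mouse and human liver microsomes; % compound remaining after 30 min.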
# [2] = Metabolic stability in Balb/c mouse liver microsomes assessed as compound remaining at 1 uM in presence of NADPH after 30 mins by LC-MS/MS analysis; format: ADME, microsome; details: read-out: Stability; summary of the method: as §1
# Plasmodium falciparum [3] = experiment: Anti-plasmodial activity against chloroquine-sensitive Plasmodium falciparum NF54 by [3H]-hypoxanthine incorporation assay; format: functional
# Summary of the method: (§2)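 P. falciparum asexual blood-stage growth inhibition by [3H]hypoxanthine incorporation; chloroquine and artesunate run as reference drugs in every experiment; IC50 given as mean of ≥2 independent experiments.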
# [4] = Selectivity index, ratio of IC50 for CHO cells to IC50 for chloroquine-sensitive Plasmodium falciparum NF54; format: toxicity; details: hamster, read-out: Ratio IC50
# Summary of the method: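 Selectivity index = IC50 CHO / IC50 PfNF54.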
# Plasmodium falciparum [5] = experiment: Anti-plasmodial activity against multidrug resistant Plasmodium falciparum K1 by [3H]-hypoxanthine incorporation assay; format: functional; summary of the method: as §2
# CHO = experiment: Cytotoxicity against CHO cells after by MTT assay; format: cell-based; details: Cricetulus griseus
# [6] = Kinetic solubility of the compound in FaSSIF at pH 6.5 after 2 hrs by shake flask method; format: physicochemical; details: read-out: Kinetic_solubility
# Huh-7 = experiment: Cytotoxicity against human HuH7 cells at 1 to 10 uM after 48 hrs by Alamarblue assay; format: cell-based; details: huh-7, 48 h
# Plasmodium falciparum [7] = experiment: Ratio of IC50 for chloroquine-sensitive Plasmodium falciparum NF54 early 2/3 stage gametocytes to IC50 for chloroquine-sensitive Plasmodium falciparum NF54 late 4/5 stage gametocytes; format: functional
# Summary of the method: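 Early (stage II/III) and late (stage IV/V) gametocytes tested in parallel luciferase reporter assays; stage preference = EG IC50/LG IC50.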
# Plasmodium falciparum [8] = experiment: Anti-plasmodial activity against chloroquine-sensitive Plasmodium falciparum NF54 late 4/5 stage gametocytes assessed as reduction in ATP levels after 24 hrs by BacTiter-Glo reagent based bioluminescence assay; format: functional; details: NF54, 24 h
Structure (SMILES),IC50 (Plasmodium falciparum [3]),selectivity ratio [4],IC50 (Plasmodium falciparum [5]),IC50 (CHO),other results
CS(=O)(=O)c1ccc(-c2cnc(N)c(-c3ccc(C(F)(F)F)nc3)c2)cc1 [MMV-048],,,,,"remaining at 0.5 h, 1 µM [1]: 93%; remaining at 0.5 h, 1 µM [2]: 94%"
CCNCCNc1cc(-c2ccc([S+](C)[O-])cc2)c(C#N)c2nc3ccccc3n12 (stereo unspecified),3.81 µM,,,,
CCNCCNc1cc(-c2ccccc2F)c(C#N)c2nc3ccccc3n12,0.89 µM,27,1 µM,24.4 µM,
N#Cc1c(-c2ccc(C(F)(F)F)cc2)cc(N2CCC(=O)CC2)n2c1nc1ccccc12,> 10 µM,,,,
N#Cc1c(-c2ccc(C(F)(F)F)cc2)cc(NC2CCC(O)CC2)n2c1nc1ccccc12 (stereo unspecified),> 10 µM,,,,
N#Cc1c(-c2ccc(C(F)(F)F)cc2)cc(NCCN2CCC(O)CC2)n2c1nc1ccccc12,1.1 µM,,,,solubility kinetic at 2 h [6]: < 5 µM
N#Cc1c(-c2ccc(C(F)(F)F)cc2)cc(N2CCC(N)CC2)n2c1nc1cc(Cl)cc(Cl)c12,0.18 µM,7.3,0.21 µM,2.98 µM,
CC(C)(O)C1CCC(Nc2cc(-c3ccc(C(F)(F)F)cc3)c(C#N)c3nc4ccccc4n23)CC1 (stereo unspecified),4.96 µM,,,,
CS(=O)(=O)N1CCN(CCNc2cc(-c3ccc(C(F)(F)F)cc3)c(C#N)c3nc4ccccc4n23)CC1,> 10 µM,,,,
CN1CCN(c2cc(-c3ccc(C(F)(F)F)cc3)c(C#N)c3nc4ccccc4n23)CC1,7.26 µM,,0.46 µM,,
CC(=O)NCCNc1cc(-c2ccc(C(F)(F)F)cc2)c(C#N)c2nc3ccccc3n12,16.4 µM,,,,
N#Cc1c(-c2ccc(C(F)(F)F)cc2)cc(N2CCNCC2)n2c1nc1ccccc12,3 µM,,0.44 µM,,
CCNCCNc1cc(-c2ccc(SC)cc2)c(C#N)c2nc3ccccc3n12,3.9 µM,,,,
CCNCCNc1cc(-c2ccc(C#N)cc2)c(C#N)c2nc3ccccc3n12,0.17 µM,23,0.2 µM,3.9 µM,Activity (Huh-7): Non-Toxic; Ratio IC50 (Plasmodium falciparum [7]): 1.3; IC50 (Plasmodium falciparum [8]): 2.66 µM
CC[C@H]1CN2CCc3cc(OC)c(OC)cc3[C@@H]2C[C@@H]1C[C@H]1NCCc2cc(OC)c(OC)cc21 [EMETINE],,,,0.095 µM,
N#Cc1c(-c2ccc(C(F)(F)F)cc2)cc(NCCN2CCCC2=O)n2c1nc1ccccc12,5.99 µM,,,,
CCNCCNc1c(F)c(-c2ccc(C(F)(F)F)cc2)c(C#N)c2nc3ccccc3n12,5.53 µM,,,,"solubility kinetic at 2 h [6]: 160 µM; remaining at 0.5 h, 1 µM [1]: 39%; remaining at 0.5 h, 1 µM [2]: 35%"
CCNCCNc1cc(-c2ccc(C(F)(F)F)cc2)c(C#N)c2nc3cc(Br)ccc3n12,0.38 µM,5,,1.8 µM,
CCNCCNc1cc(-c2ccc(S(C)(=O)=O)cc2)c(C#N)c2nc3ccccc3n12,0.31 µM,658,0.33 µM,204 µM,"solubility kinetic at 2 h [6]: 40 µM; remaining at 0.5 h, 1 µM [2]: 86%"
CC1(O)CCC(Nc2cc(-c3ccc(C(F)(F)F)cc3)c(C#N)c3nc4ccccc4n23)CC1 (stereo unspecified),6.45 µM,,,,
N#Cc1c(-c2ccc(C(F)(F)F)cc2)cc(NCC2CCS(=O)(=O)CC2)n2c1nc1ccccc12,> 10 µM,,,,
N#Cc1c(-c2ccc(C(F)(F)F)cc2)cc(N2CCC(O)C2)n2c1nc1ccccc12 (stereo unspecified),8.48 µM,,,,
CCNCCNc1cc(-c2ccc(C(=O)OC)cc2)c(C#N)c2nc3ccccc3n12,1.56 µM,,,,Activity (Huh-7): Non-Toxic; Ratio IC50 (Plasmodium falciparum [7]): 1.4; IC50 (Plasmodium falciparum [8]): 1.68 µM
CCNCCNc1cc(-c2ccc(C(F)(F)F)cc2)c(C#N)c2nc3cnccc3n12,0.27 µM,6,0.84 µM,3.14 µM,

Structure (SMILES),IC50 (Plasmodium falciparum [3]),selectivity ratio [4],IC50 (Plasmodium falciparum [5]),IC50 (CHO),other results
CCNCCNc1cc(-c2ccc(C(F)(F)F)cc2)c(C#N)c2nc3cccc(Br)c3n12,0.15 µM,2,0.24 µM,1.55 µM,
CCN(CC)CCCC(C)Nc1cc(C(F)(F)F)c(C#N)c2nc3ccccc3n12 (stereo unspecified),4.13 µM,,,,
N#Cc1c(-c2ccc(C(F)(F)F)cc2)cc(N2CCC(N)CC2)n2c1nc1ccccc12,0.95 µM,17,0.7 µM,15.8 µM,"solubility kinetic at 2 h [6]: < 5 µM; remaining at 0.5 h, 1 µM [1]: 91%; remaining at 0.5 h, 1 µM [2]: 92%"
CCNCCNc1cc(-c2ccc(Cl)cc2)c(C#N)c2nc3ccccc3n12,0.66 µM,15,0.43 µM,9.6 µM,Activity (Huh-7): Non-Toxic; Ratio IC50 (Plasmodium falciparum [7]): 1.5; IC50 (Plasmodium falciparum [8]): 0.69 µM
CNC1CCN(c2cc(-c3ccc(C(F)(F)F)cc3)c(C#N)c3nc4ccccc4n23)CC1,0.84 µM,8,0.9 µM,6.31 µM,
N#Cc1c(-c2ccc(C(F)(F)F)cc2)cc(NC2CCNCC2)n2c1nc1cc(Cl)cc(Cl)c12,0.26 µM,22.3,,5.9 µM,
CC(=O)N1CCC(Nc2cc(-c3ccc(C(F)(F)F)cc3)c(C#N)c3nc4ccccc4n23)CC1,4.42 µM,,,,
N#Cc1c(-c2ccc(C(F)(F)F)cc2)cc(N2CC(O)C2)n2c1nc1ccccc12,21.3 µM,,,,
N#Cc1c(-c2ccc(C(F)(F)F)cc2)cc(NC2CCS(=O)(=O)CC2)n2c1nc1ccccc12,7.81 µM,,,,
CCNCCNc1cc(-c2ccc(C(F)(F)F)cc2)c(C#N)c2nc3ncccc3n12,0.14 µM,5,0.13 µM,4.1 µM,solubility kinetic at 2 h [6]: 10 µM
CNC1CCCN(c2cc(-c3ccc(C(F)(F)F)cc3)c(C#N)c3nc4ccccc4n23)C1 (stereo unspecified),1.38 µM,,,,
CCNCCNc1cc(C(F)(F)F)c(C#N)c2nc3ccccc3n12,2.93 µM,,,,
Cc1ncc2n1-c1ccc(Cl)cc1C(c1ccccc1F)=NC2 [MIDAZOLAM],,,,,"remaining at 0.5 h, 1 µM [1]: 0.1%; remaining at 0.5 h, 1 µM [2]: 1.3%"
CCNCCNc1cc(-c2ccc(C(F)(F)F)cc2)c(C#N)c2nc3ccc(Br)cc3n12,0.07 µM,63,,4.44 µM,
CN1CCC(Oc2cc(-c3ccc(C(F)(F)F)cc3)c(C#N)c3nc4ccccc4n23)CC1,0.7 µM,6,0.96 µM,4.07 µM,
CN1CCC(Nc2cc(-c3ccc(C(F)(F)F)cc3)c(C#N)c3nc4cc(Cl)c(Cl)cc4n23)CC1,0.05 µM,6.1,0.19 µM,4.19 µM,
CCNCCNc1cc(-c2ccccc2)c(C#N)c2nc3ccccc3n12,0.7 µM,26,1.07 µM,18.3 µM,Activity (Huh-7): Non-Toxic; IC50 (Plasmodium falciparum [8]): 1.44 µM
CNC1CCN(c2cc(-c3ccc(C(F)(F)F)cc3)c(C#N)c3nc4ccccc4n23)C1 (stereo unspecified),1.14 µM,,,,
Cc1c(-c2ccc(C(F)(F)F)cc2)c(C#N)c2nc3ccccc3n2c1NCCN1CCC(O)C1 (stereo unspecified),0.55 µM,45,0.47 µM,25 µM,solubility kinetic at 2 h [6]: < 5 µM
CS(=O)(=O)N1CCC(Nc2cc(-c3ccc(C(F)(F)F)cc3)c(C#N)c3nc4ccccc4n23)CC1,5.02 µM,,,,
CS(=O)(=O)NCCNc1cc(-c2ccc(C(F)(F)F)cc2)c(C#N)c2nc3ccccc3n12,9.1 µM,,,,
N#Cc1c(-c2ccc(C(F)(F)F)cc2)cc(N2CCC(O)CC2)n2c1nc1ccccc12,> 24 µM,,,,
N#Cc1c(-c2ccc(C(F)(F)F)cc2)cc(NCC2CCOCC2)n2c1nc1ccccc12,> 10 µM,,,,
